KCNQ1 inh: inhibitors of human KCNQ1 channel, primary screen, cell-based, thallium flux, high-throughput. CHO-K1 KCNQ1, FluxOR thallium flux fluorescence; stronger effect = higher value. B-score at 10 µM. 310,000 tested, 1.3% active;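 active = compounds whose thallium flux B-score, printed positive for inhibition, exceeds three library SD while starting fluorescence stays within three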;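 also: channel opened by potassium depolarization with thallium stimulus after 20 min compound exposure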
KCNK3 block: human KCNK3 channel inhibitors, primary screen, CHO cells, FluxOR thallium flux, B-score; Potassium channel subfamily K member 3 (Homo sapiens), O14649; FluxOR fluorescence; stronger effect = lower value; B-score at 10 µM; 340,000 tested, 0.84% active; AID 602410, 2012;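 active = B-score under library mean minus 4 SD, starting fluorescence ratio at most library mean plus 5 SD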;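 also: more negative B-score means stronger inhibition of thallium flux through KCNK3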
KCNQ1 pot: potentiators or activators of KCNQ1 channel, primary screen, cell-based, thallium flux, high-throughput; AID 2648, 2010; 310,000 tested, 0.35% active; Potassium voltage-gated channel subfamily KQT member 1 (Homo sapiens), P51787; CHO-K1 KCNQ1, thallium flux FluxOR fluorescence; stronger effect = higher value; B-score at 10 µM;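 active = fluorescence ratio B-score, a plate-corrected score, at least three library SD, with initial intensity B-score within 5 SD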
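Test system: CHO-K1 cells stably expressing KCNQ1 / Medium: assay buffer / Also added: depolarizing K+/Tl+ stimulus, K2SO4 and Tl2SO4 each 12.5 mM in 5x stock / Incubation: 90 min dye loading and 20 min compound exposure, both at room temperature / Signal: thallium influx via FluxOR fluorescence, kinetic imaging / Evaluation: B score of baseline-normalized fluorescence ratio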
KCNK9 block: KCNK9 potassium channel inhibitors, primary screen, HEK293 cells, thallium flux; FluxOR thallium flux fluorescence; stronger effect = lower value; B-score at 10 µM; Potassium channel subfamily K member 9 (Homo sapiens), Q9NPC2; 310,000 tested, 1.2% active;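 active = ratio B-score over 3 SD below the library mean, with starting fluorescence within 5 SD of its mean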;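 also: negative B-score means less thallium flux so channel inhibition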
Target sequence (Q9NPC2 whole entry, looked up): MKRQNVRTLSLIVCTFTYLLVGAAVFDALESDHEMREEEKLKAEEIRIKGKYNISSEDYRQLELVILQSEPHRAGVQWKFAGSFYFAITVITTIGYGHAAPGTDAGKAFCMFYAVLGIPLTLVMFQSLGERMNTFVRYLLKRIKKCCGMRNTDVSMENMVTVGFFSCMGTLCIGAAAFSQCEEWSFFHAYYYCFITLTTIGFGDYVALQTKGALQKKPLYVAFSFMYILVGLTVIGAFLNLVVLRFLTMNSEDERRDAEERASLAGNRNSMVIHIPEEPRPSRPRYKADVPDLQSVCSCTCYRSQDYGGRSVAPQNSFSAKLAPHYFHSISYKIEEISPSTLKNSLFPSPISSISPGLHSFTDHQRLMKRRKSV
Cl transport mod: KCC2 cotransporter modulators, thallium flux, primary screen, cell-based, HEK293 KCC2, FluoZin-2 fluorescence, MLSMR; Solute carrier family 12 member 5 (Homo sapiens), Q9H2X9; KCC2 cells, thallium flux FluoZin-2 fluorescence; B-score of Tl+ flux slope (higher = more flux/activation; lower = inhibition) at 10 µM; 190,000 tested, 2.2% active; AID 1456, 2008;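 active = thallium flux slope and its plate-corrected score both differing from the plate sample mean at a set confidence after two filtering rounds, in either direction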;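 also: slope of fluorescence scaled to starting intensity during 10 to 20 s after thallium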
hERG rescue: hERG rescue from dofetilide block, primary screen, cell-based, CHO-hERG, FluxOR thallium flux, dofetilide IC70; 310,000 tested, 0.51% active; AID 1511, 2009; dofetilide IC70 present; activation (rescue from dofetilide block), less the hit threshold, % at 10 µM;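 active = activation above the mean of controls blocked by dofetilide plus 5 SD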;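 also: thallium influx through hERG after potassium depolarization seen as dye fluorescence rise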
KCNK3 inh conf: retest of human KCNK3 channel inhibitors, confirmation, CHO cells, FluxOR thallium flux, triplicate; shares compounds with KCNK3 block; FluxOR fluorescence; 0% buffer, 100% carvedilol maximal block; ratio percent of control, % at 10 µM; 2,400 tested, 99% active; AID 651638, 2012;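 active = ratio percent of control, averaged over triplicates, above buffer control mean plus 5 SD, cut at about 64% in these data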;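 also: ratio is the fluorescence rise from min to max over baseline after thallium stimulus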
KCNK3 noninduced: thallium flux inhibition in non-induced cells, primary screen, counter-screen for KCNK3 inhibitor project, cell-based, non-induced KCNK3 line, FluxOR thallium, triplicate; AID 651747, 2012; shares compounds with KCNK3 block; non-induced KCNK3 parental cells; stronger effect = lower value; thallium flux ratio (lower = more inhibition) at 10 µM; 2,400 tested, 40% active;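 active = thallium flux ratio, averaged over three wells, more than 5 SD below the buffer control mean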;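 also: host cells are CHO cells without KCNK3 induction; ratio is peak minus trough fluorescence over baseline then normalized to buffer controls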
The depositor's hits bear a star; i = inactive; . = no result given. Only some compounds are listed: those with a hit (about 4.1% of all), similar ones and a draw of the others.

SMILES	KCNQ1 inh	KCNK3 block	KCNQ1 pot	KCNK9 block	Cl transport mod	hERG rescue	KCNK3 inh conf	KCNK3 noninduced
Cc1sc2nc(SCC(=O)c3cccs3)n(Cc3ccco3)c(=O)c2c1C	i	-9.4*	i	i	-0.54	-6	106*	i
CC(C)n1ncc2c(C(=O)Nc3cccc(C#N)c3)cc(C3CC3)nc21	.	-12*	.	.	.	.	118*	0.13*
CCN(CC)S(=O)(=O)c1ccc(NC(=O)c2cccs2)cc1	i	-10*	i	i	-0.97	-14	83*	i
C=CCn1c(-c2ccccc2)cc(SC)c(C#N)c1=O	i	-9.5*	i	i	.	-2	84*	i
COc1cc(C(=O)N2CCN(c3ccccc3Cl)CC2)ccc1OCC(=O)N1CCOCC1	.	i	.	.	.	.	.	.
CN(C)S(=O)(=O)Oc1ccsc1C(=O)Nc1cccc(Cl)c1Cl	i	-9.1*	i	i	-0.44	-6	88*	i
CCc1ccc(-c2cc(C)no2)cc1S(=O)(=O)N1CCN(c2ccccc2F)CC1	i	-8.8*	i	i	.	-13	81*	i
O=C(/C=C\c1ccc2c(c1)OCO2)Nc1c2c(nn1-c1ccc(Cl)cc1)CSC2	i	-8.9*	i	-7*	-1.4	-10	65*	i
CCN(CC(=O)Nc1c(C(=O)OC)[nH]c2ccc(Cl)cc12)c1ccc2c(c1)OCO2	i	-9.2*	i	-7.2*	0.21	-7	105*	0.15*
COc1ccccc1C(=O)Nc1c(C(=O)N(CCN(C)C)Cc2ccco2)oc2ccccc12	i	-11*	i	i	.	-31	125*	0.14*
O=C(CSc1nc2ccccc2c(=O)n1Cc1ccco1)c1ccccc1	i	-11*	i	i	-0.61	1	91*	i
Cc1[nH]c2ccc(F)cc2c1CCN(Cc1cccnc1)C(=S)Nc1ccccc1	i	-10*	i	i	-0.091	-20	91*	i
CCCn1nc(C(=O)Nc2nc3ccccc3[nH]2)c2ccccc2c1=O	i	i	i	i	-0.79	-9	.	.
O=C(N/N=C/c1ccc(Cl)cc1)c1cc(-c2cccnc2)nc2ccccc12	i	i	i	i	-0.14	-4	.	.
CCOC(=O)c1cnc2ccc(OC)cc2c1Nc1ccc2c(c1)OCCO2	i	-12*	i	i	-1.9	-11	135*	0.16*
CN(Cc1ccccc1F)C(=O)COc1ccc(C(=O)c2ccccc2)cc1	i	-12*	i	-7.7*	.	-11	119*	i
CC12CCC(=O)C=C1CCC1C2C(O)CC2(C)C1CCC2(O)C(=O)CO (stereo not drawn)	i	i	i	i	.	-8	.	.
C=CCN1C(=O)c2ccc(C(=O)OCC(=O)Nc3ccc(S(N)(=O)=O)cc3)cc2C1=O	i	i	i	i	.	-10	.	.
Cc1ccc(NC(=S)NC(C)CCc2ccccc2)cc1C (stereo not drawn)	i	i	i	i	-1.4	-13	.	.
CC1=[N+](C)c2c(ccc3cccnc23)C1(C)C	.	-12*	.	.	0.71	.	119*	i
CCC(=O)Nc1nnc(S(=O)(=O)N2CCCCCC2)s1	i	i	i	i	.	-8	.	.
COCCN(CCOC)c1nc(-c2ccc(C)cc2)nc2ccccc12	i	-12*	i	i	.	-14	86*	0.13*
Cc1ccc(NC(=O)COC(=O)c2c(-c3ccccc3)noc2C)c(C)c1	.	i	.	.	.	.	.	.
Cc1nc(-c2cccc(NC(=O)C(C)Oc3ccccc3)c2)cs1 (stereo not drawn)	i	i	i	i	.	-8	.	.
CCCCOC(=O)Nc1cc(C)c(Cl)cc1OC	i	i	i	i	.	1	.	.
SMILES	KCNQ1 inh	KCNK3 block	KCNQ1 pot	KCNK9 block	Cl transport mod	hERG rescue	KCNK3 inh conf	KCNK3 noninduced
CCOc1ccc(C(=O)NC2CC(=O)N(c3ccc4c(c3)OCCO4)C2)cc1 (stereo not drawn)	i	i	i	i	.	-11	.	.
Cn1c(-c2c(N)n(CCc3ccccc3)c3nc4ccccc4nc23)nc2ccccc21	13*	-8.8*	i	-7.8*	0.14	-19	158*	0.1*
Cc1ccc(C(C#N)c2ccc(C(=O)c3ccc(F)cc3)cc2)cc1 (stereo not drawn)	13*	-8.8*	i	i	-0.095	-14	99*	0.12*
CCOC(=O)C1=C(C)N=c2s/c(=C/c3cccc([N+](=O)[O-])c3O)c(=O)n2C1c1ccc(OC)cc1OC (stereo not drawn)	i	i	i	i	.	-9	.	.
CCOC(=O)C1CCN(C(=O)COC(=O)/C=C/c2cccc(OC)c2OC)CC1	.	i	.	.	.	.	.	.
CC(C)N1C(=O)S/C(=C/c2ccc(Sc3nc4ccccc4[nH]3)o2)C1=O	i	-11*	i	i	0.73	-8	132*	i
CCC(C)N(C(=O)CSc1nnc(NC(C)C)s1)C1CCS(=O)(=O)C1 (stereo not drawn)	i	i	i	i	.	-6	.	.
Nc1cc(SCc2ccc(Cl)cc2Cl)ncn1	.	i	.	.	.	.	.	.
O=C(OCc1nnc(-c2ccc(Cl)cc2)o1)c1ccc(O)cc1	i	i	i	i	0.62	-8	.	.
COc1ccc2cc(C(=O)/C=C/c3cc(OC)c(O)c(OC)c3)ccc2c1	i	-9.8*	i	i	.	-11	131*	0.13*
O=C1OC(c2ccccc2)(c2ccc3cc(O)ccc3c2)c2ccccc21 (stereo not drawn)	.	-16*	.	.	.	.	128*	0.11*
CC1(C)S[C@@H]2[C@H](NC(=O)C(NC(=O)N3CCNC3=O)c3ccccc3)C(=O)N2[C@H]1C(=O)O (stereo partly drawn)	i	i	i	i	.	-3	.	.
O=C(CCNC(=O)c1ccco1)NC(Cc1c[nH]c2ccccc12)C(=O)O (stereo not drawn)	.	i	.	.	.	.	.	.
Cc1cc(NC(=O)c2cc3ccccc3o2)ccc1NC(=O)c1ccccc1	i	-10*	i	i	.	-3	0	i
